Measurements from paper PMC3334839 (The Journal of Neuroscience, 2012).
Where a chain is given by its changes, count along the chain named.

Columns and labels:
[1] = tested on: native GlyRs in cultured spinal neurons; test: Whole-cell patch-clamp of Gly-activated current; assay type: cell-based, rat; details: vs vehicle
Summary of the method: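 Spinal cords from postnatal day 0 rats, papain-dissociated (20 U/ml, 37°C, 40 min). Plated at 300,000 cells/ml on poly-d-lysine in MEM/10% FBS, cultured ≥10 d, washed 30 min in external solution. Whole-cell, −60 mV, 20–22°C.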

[2] = target: T1, S296A mutant human α1 GlyR (Homo sapiens, UniProt P23415, S324A); test: cell-based; assay type: cell-based; details: for effect of S296A mutation on cannabinoid-induced potentiation of IGly: cannabinoid 1 μM, EC2 Gly (10 μM), vs wild-type α1
T1 sequence (P23415 29-457 S324A): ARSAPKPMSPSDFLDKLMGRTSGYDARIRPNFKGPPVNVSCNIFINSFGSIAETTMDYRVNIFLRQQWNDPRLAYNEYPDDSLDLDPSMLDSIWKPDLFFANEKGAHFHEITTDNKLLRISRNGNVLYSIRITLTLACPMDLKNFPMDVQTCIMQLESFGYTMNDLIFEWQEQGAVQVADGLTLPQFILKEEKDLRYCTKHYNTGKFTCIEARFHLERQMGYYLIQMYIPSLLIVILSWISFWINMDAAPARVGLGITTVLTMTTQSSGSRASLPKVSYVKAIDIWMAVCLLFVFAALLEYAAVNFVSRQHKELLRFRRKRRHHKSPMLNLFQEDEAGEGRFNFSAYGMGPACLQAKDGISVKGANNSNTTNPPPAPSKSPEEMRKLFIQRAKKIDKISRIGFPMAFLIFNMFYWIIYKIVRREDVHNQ

human α1 GlyR = target: T2, human α1 GlyR (Homo sapiens, UniProt P23415); test: cell-based; assay type: cell-based; details: for efficacy in potentiating IGly relative to AEA: concentration-response, α1 subunit (Fig. 5B)
T2 sequence (P23415 29-457): T1 sequence (P23415 29-457 S324A) with A296S

rat α2 GlyR = target: T3, rat α2 GlyR (Rattus norvegicus, UniProt P22771); test: Whole-cell patch-clamp of IGly in HEK-293 cells expressing α2 GlyRs; assay type: cell-based; details: read-out: EC50 for Gly (concentration-response curve); α2 subunit
T3 sequence (P22771 28-452): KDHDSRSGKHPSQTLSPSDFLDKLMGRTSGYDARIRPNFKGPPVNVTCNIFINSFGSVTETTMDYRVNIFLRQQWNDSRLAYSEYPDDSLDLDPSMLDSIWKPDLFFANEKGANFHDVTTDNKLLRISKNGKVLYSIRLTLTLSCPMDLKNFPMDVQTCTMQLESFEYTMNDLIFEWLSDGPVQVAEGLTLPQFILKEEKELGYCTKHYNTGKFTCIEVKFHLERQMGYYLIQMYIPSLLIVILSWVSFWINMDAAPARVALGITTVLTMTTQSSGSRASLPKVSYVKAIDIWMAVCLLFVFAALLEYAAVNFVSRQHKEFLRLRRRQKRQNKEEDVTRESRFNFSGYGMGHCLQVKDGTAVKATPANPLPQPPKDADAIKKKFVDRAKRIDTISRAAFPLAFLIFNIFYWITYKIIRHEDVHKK

rat α3 GlyR = target: T4, rat α3 GlyR (Rattus norvegicus, UniProt P24524); test: Whole-cell patch-clamp of IGly in HEK-293 cells expressing α3 GlyRs; assay type: cell-based; details: read-out: EC50 for Gly (concentration-response curve); α3 subunit
T4 sequence (P24524 34-464): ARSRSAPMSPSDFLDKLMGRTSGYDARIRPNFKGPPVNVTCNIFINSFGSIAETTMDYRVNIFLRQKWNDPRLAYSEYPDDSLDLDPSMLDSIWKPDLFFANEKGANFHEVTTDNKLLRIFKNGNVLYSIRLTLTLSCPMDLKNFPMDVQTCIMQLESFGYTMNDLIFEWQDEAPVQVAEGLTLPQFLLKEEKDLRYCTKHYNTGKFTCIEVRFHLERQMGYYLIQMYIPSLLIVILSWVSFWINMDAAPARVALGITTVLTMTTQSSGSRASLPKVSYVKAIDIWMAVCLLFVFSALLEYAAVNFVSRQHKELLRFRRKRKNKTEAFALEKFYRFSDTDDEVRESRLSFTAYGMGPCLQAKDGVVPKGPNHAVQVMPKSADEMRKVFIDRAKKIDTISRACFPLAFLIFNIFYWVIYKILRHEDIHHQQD

[3] = HEK293, read-out: inhibition of IGly
[4] = 3 μM coapplied, apparently competitive, parallel rightward shift

Oc1cc2c(cc1O)CN(C(=S)NCCc1ccc(Cl)cc1)CCC2 [capsazepine]
effect of antagonist on AEA-induced potentiation of IGly ([1]; antagonist 2 μM): did not significantly alter

SR144528
effect of antagonist on AEA-induced potentiation of IGly ([1]; antagonist 1 μM): did not significantly alter

CCCCCc1cc(O)c2c(c1)OC(C)(C)[C@@H]1CCC(C)=C[C@@H]21 [THC, Δ^9-tetrahydrocannabinol]
effect of S296A mutation on cannabinoid-induced potentiation of IGly [2]: significantly reduced

NCC(=O)O [Gly, glycine]
maximal current density (MCD) (human α1 GlyR): 912 ± 153 pA/pF
EC50 (rat α2 GlyR): 128 ± 10 µM
EC50 (rat α3 GlyR): 354 ± 29 µM
maximal current density (MCD) [2]: 906 ± 147 pA/pF

CCCCCC=CCC=CCC=CCC=CCCCC(=O)NCC [Dehydroxyl-AEA, Dehydroxylanandamide]
efficacy in potentiating IGly relative to AEA (human α1 GlyR): reduced efficacy

C=C(C)[C@@H]1CCC(C)=C[C@H]1c1c(O)cc(CCCCC)cc1O [CBD, cannabidiol]
effect of S296A mutation on cannabinoid-induced potentiation of IGly [2]: significantly reduced

CCCCCCC(C)(C)c1cc(O)c2c(c1)OC(C)(C)[C@@H]1CC=C(CO)C[C@@H]21 [HU210]
effect of S296A mutation on cannabinoid-induced potentiation of IGly [2]: significantly reduced

Cc1c(C(=O)NN2CCCCC2)nn(-c2ccc(Cl)cc2Cl)c1-c1ccc(I)cc1 [AM251]
effect of antagonist on AEA-induced potentiation of IGly ([1]; antagonist 1 μM): did not significantly alter

O=C1C[C@@H]2OCC=C3CN4CC[C@]56c7ccccc7N1[C@H]5[C@H]2[C@H]3C[C@H]46 [strychnine]
inhibition at 0.1 µM (human α1 GlyR; [3]): 78 ± 9%
inhibition at 0.1 µM [2, 3]: 81 ± 13%

Desoxyanandamide [Desoxy-AEA]
effect on AEA-induced potentiation of IGly (human α1 GlyR; [4]): inhibited
effect on THC-induced potentiation of IGly (human α1 GlyR; [4]): inhibited
efficacy in potentiating IGly relative to AEA (human α1 GlyR): reduced efficacy
